From ChEMBL document CHEMBL4196022, “Alkynyl-containing phenylthiazoles: Systemically active antibacterial agents effective against methicillin-resistant Staphylococcus aureus (MRSA)” (Eur J Med Chem, 2018)
Converted amounts (≈) assume the structure as drawn.

Columns and labels:
[1] = system: Staphylococcus aureus; assay: Ratio of MBC to MIC for methicillin-resistant Staphylococcus aureus USA300; format: functional
In short: (§1)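 MBC/MIC ratio. […] MBC by plating no-growth wells onto tryptic soy agar at 37 °C for at least 18 h; taken as the concentration giving 99.9% growth inhibition.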

[2] = system: Staphylococcus aureus; assay: Antibacterial activity against methicillin-resistant Staphylococcus aureus USA300 after 20 hrs by broth microdilution assay; format: functional; details: USA300, 20 h
In short: (§2)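 Broth microdilution per CLSI in cation-adjusted Mueller Hinton broth. Compounds serially diluted, in triplicate. Incubation at 37 °C for at least 20 hours. MIC taken as the lowest concentration with no visible bacterial growth.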

[3] = system: Staphylococcus aureus; assay: Bactericidal activity against methicillin-resistant Staphylococcus aureus USA300 up to 18 hrs by broth microdilution assay; format: functional; details: USA300, 18 h, read-out: MBC99.9
[4] = system: Staphylococcus aureus; assay: Potency index, ratio of vancomycin MIC to compound MIC for antibacterial activity against vancomycin-resistant Staphylococcus aureus VRS10; format: functional
[5] = system: Staphylococcus aureus; assay: Bactericidal activity against methicillin resistant Staphylococcus aureus NRS123 (USA400) up to 18 hrs by broth microdilution assay; format: functional; details: read-out: MBC99.9
[6] = system: Staphylococcus aureus; assay: Bactericidal activity against methicillin resistant vancomycin-resistant Staphylococcus aureus VRS12 up to 18 hrs by broth microdilution assay; format: functional; details: VRS12, 18 h, read-out: MBC99.9
In short: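 MBC set up from the MIC plates. Aliquots from wells with no growth spotted onto tryptic soy agar and incubated at 37 °C for at least 18 hours. MBC taken as the lowest concentration giving 99.9% inhibition of bacterial growth.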

[7] = Selectivity index, ratio of toxic concentration for human HRT18 cells to MIC for methicillin-resistant Staphylococcus aureus; format: toxicity; details: read-out: Selectivity Index
[8] = system: Staphylococcus aureus; assay: Ratio of MBC to MIC for vancomycin-resistant Staphylococcus aureus VRS10; format: functional; in short: as §1
[9] = system: Staphylococcus aureus; assay: Ratio of MBC to MIC for vancomycin-resistant Staphylococcus aureus VRS12; format: functional; in short: as §1
[10] = system: Staphylococcus aureus; assay: Antibacterial activity against vancomycin-resistant Staphylococcus aureus VRS10 after 20 hrs by broth microdilution assay; format: functional; details: VRS10, 20 h; in short: as §2
[11] = system: Staphylococcus aureus; assay: Bactericidal activity against methicillin resistant vancomycin-resistant Staphylococcus aureus VRS10 up to 18 hrs by broth microdilution assay; format: functional; details: VRS10, 18 h, read-out: MBC99.9
[12] = system: Staphylococcus aureus; assay: Antibacterial activity against methicillin-resistant Staphylococcus aureus NRS123 (USA400) after 20 hrs by broth microdilution assay; format: functional; in short: as §2
[13] = system: Staphylococcus aureus; assay: Bactericidal activity against methicillin-resistant Staphylococcus aureus NRS119 up to 18 hrs by broth microdilution assay; format: functional; details: NRS119, 18 h, read-out: MBC99.9
[14] = system: Staphylococcus aureus; assay: Bactericidal activity against methicillin-resistant Staphylococcus aureus NRS107 up to 18 hrs by broth microdilution assay; format: functional; details: NRS107, 18 h, read-out: MBC99.9
[15] = system: Staphylococcus aureus; assay: Bactericidal activity against methicillin resistant vancomycin-resistant Staphylococcus aureus VRS11a up to 18 hrs by broth microdilution assay; format: functional; details: read-out: MBC99.9
[16] = system: Staphylococcus aureus; assay: Potency index, ratio of vancomycin MIC to compound MIC for antibacterial activity against vancomycin-resistant Staphylococcus aureus VRS11a; format: functional
[17] = system: Staphylococcus aureus; assay: Ratio of MBC to MIC for vancomycin-resistant Staphylococcus aureus VRS11a; format: functional; in short: as §1
[18] = system: Staphylococcus aureus; assay: Ratio of MBC to MIC for methicillin-resistant Staphylococcus aureus NRS107; format: functional; in short: as §1
[19] = system: Staphylococcus aureus; assay: Ratio of MBC to MIC for methicillin-resistant Staphylococcus aureus NRS119; format: functional; in short: as §1
[20] = system: HRT-18 cell line; assay: Cytotoxicity against human HRT18 cells assessed as reduction in cell viability up to 32 ug/ml after 2 hrs by MTS assay; format: cell-based; details: hrt-18, 2 h
[21] = system: Staphylococcus aureus; assay: Potency index, ratio of vancomycin MIC to compound MIC for antibacterial activity against vancomycin-resistant Staphylococcus aureus VRS12; format: functional
[22] = system: Staphylococcus aureus; assay: Antibacterial activity against methicillin-resistant Staphylococcus aureus NRS119 after 20 hrs by broth microdilution assay; format: functional; details: NRS119, 20 h; in short: as §2
[23] = system: Staphylococcus aureus; assay: Antibacterial activity against methicillin-resistant Staphylococcus aureus NRS107 after 20 hrs by broth microdilution assay; format: functional; details: NRS107, 20 h; in short: as §2
[24] = system: Staphylococcus aureus; assay: Antibacterial activity against vancomycin-resistant Staphylococcus aureus VRS12 after 20 hrs by broth microdilution assay; format: functional; details: VRS12, 20 h; in short: as §2
[25] = system: Staphylococcus aureus; assay: Ratio of MBC to MIC for methicillin-resistant Staphylococcus aureus NRS123 (USA400); format: functional; in short: as §1
[26] = system: Staphylococcus aureus; assay: Antibacterial activity against vancomycin-resistant Staphylococcus aureus VRS11a after 20 hrs by broth microdilution assay; format: functional; in short: as §2

Structure (SMILES)	Ratio [1]	MIC [2]	MBC [3]	Ratio [4]	MBC [5]	MBC [6]	Ratio [8]	Ratio [9]	MIC [10]	MBC [11]	MIC [12]	MBC [13]	MBC [14]	MBC [15]	Ratio [16]	Ratio [18]	Ratio [21]	MIC [22]	MIC [23]	MIC [24]	other results
C/C(=N\NC1=NCCN1)c1sc(-c2ccc(C#CCC3CCCC3)cc2)nc1C	<=3	8 µg/mL (≈ 19.7 µM)	32 µg/mL (≈ 78.9 µM)																		
C/C(=N\NC(=N)N)c1sc(-c2ccc(C#CC(C)(C)C)cc2)nc1C	<=3	4 µg/mL (≈ 11.3 µM)	4 µg/mL (≈ 11.3 µM)	>100	16 µg/mL (≈ 45.3 µM)	4 µg/mL (≈ 11.3 µM)	<=3	<=3	4 µg/mL (≈ 11.3 µM)	4 µg/mL (≈ 11.3 µM)	4 µg/mL (≈ 11.3 µM)	2 µg/mL (≈ 5.66 µM)	4 µg/mL (≈ 11.3 µM)	8 µg/mL (≈ 22.6 µM)	>100	<=3	4	2 µg/mL (≈ 5.66 µM)	2 µg/mL (≈ 5.66 µM)	4 µg/mL (≈ 11.3 µM)	selectivity ratio [7]: 7 to 31; Ratio ([17]; read-out: Ratio): 4; Ratio [19]: <=3; Activity [20]: Non-Toxic; Ratio ([25]; read-out: Ratio): 4; MIC [26]: 2 µg/mL (≈ 5.66 µM)
CCCCCC#Cc1ccc(-c2nc(C)c(/C(C)=N/NC3=NCCN3)s2)cc1	<=3	4 µg/mL (≈ 10.2 µM)	8 µg/mL (≈ 20.3 µM)	>100	32 µg/mL (≈ 81.3 µM)	32 µg/mL (≈ 81.3 µM)	<=3	<=3	8 µg/mL (≈ 20.3 µM)	64 µg/mL (≈ 163 µM)	16 µg/mL (≈ 40.7 µM)	32 µg/mL (≈ 81.3 µM)	32 µg/mL (≈ 81.3 µM)	16 µg/mL (≈ 40.7 µM)	>100	<=3	>100	16 µg/mL (≈ 40.7 µM)	16 µg/mL (≈ 40.7 µM)	16 µg/mL (≈ 40.7 µM)	Ratio [17]: <=3; Ratio [19]: <=3; Ratio [25]: <=3; MIC [26]: 8 µg/mL (≈ 20.3 µM)
CCCCCCC#Cc1ccc(-c2nc(C)c(/C(C)=N/NC(=N)N)s2)cc1	<=3	4 µg/mL (≈ 10.5 µM)	8 µg/mL (≈ 21 µM)	>100	4 µg/mL (≈ 10.5 µM)	4 µg/mL (≈ 10.5 µM)	<=3	<=3	2 µg/mL (≈ 5.24 µM)	4 µg/mL (≈ 10.5 µM)	4 µg/mL (≈ 10.5 µM)	4 µg/mL (≈ 10.5 µM)	8 µg/mL (≈ 21 µM)	2 µg/mL (≈ 5.24 µM)	>100	<=3	8	1 µg/mL (≈ 2.62 µM)	4 µg/mL (≈ 10.5 µM)	2 µg/mL (≈ 5.24 µM)	selectivity ratio [7]: 7 to 31; Ratio ([17]; read-out: Ratio): 4; Ratio ([19]; read-out: Ratio): 4; Activity [20]: Non-Toxic; Ratio [25]: <=3; MIC [26]: 0.5 µg/mL (≈ 1.31 µM)
C/C(=N\NC1=NCCN1)c1sc(-c2ccc(C#CC3CCCCC3)cc2)nc1C	<=3	8 µg/mL (≈ 19.7 µM)	8 µg/mL (≈ 19.7 µM)																		
C/C(=N\NC1=NCCN1)c1sc(-c2ccc(C#Cc3ccccc3)cc2)nc1C	<=3	8 µg/mL (≈ 20 µM)	16 µg/mL (≈ 40 µM)																		
CCCCCCC#Cc1ccc(-c2nc(C)c(/C(C)=N/NC3=NCCN3)s2)cc1	<=3	8 µg/mL (≈ 19.6 µM)	16 µg/mL (≈ 39.3 µM)																		
